Experimental data published in ChEMBL document CHEMBL1128306, “Design, synthesis, and evaluation of A/C/D-ring analogs of the fungal metabolite K-76 as potential complement inhibitors” (J Med Chem, 1995).

Legend:
Homo sapiens [1] = species on record: Homo sapiens; assay: Inhibitory activity against mitogen-stimulated PBL proliferation; Range 1.7-2.8 mM; type: functional
[2] = Inhibitory activity against hemolysis (complement-mediated erythrocyte lysis) of antibody-sensitized sheep erythrocytes using human serum as complementary source; type: functional
How it was run: (§1)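 Antibody-sensitized sheep erythrocytes were exposed to compounds and to human serum in 0.1 M HEPES, 0.15 N NaCl, pH 7.4. Serum dilution was pre-set to lyse 80–90% of cells. Incubation 60 min at 37 °C, then centrifugation and supernatant A410 for hemoglobin release. Triplicate controls without serum were subtracted. Inhibition is relative to the no-compound sample.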

[3] = (§2) Compound was tested to inhibit the production of C5a relative to C3a; type: functional, Homo sapiens
How it was run: (§3)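 Human serum aliquots (400 μL) equilibrated at 37 °C with varying compound concentrations in 0.1 M Hepes, 0.15 N NaCl, pH 7.4. Complement activated with heat-aggregated IgG at 14 mg/mL, 10 min at 37 °C. C3a[desArg] and C5a[desArg] were measured by radioimmunoassay. Triplicates were averaged. Fractional inhibition is relative to the no-compound sample and the background without aggregated IgG.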

[4] = as §2; type: functional, Homo sapiens; how it was run: as §3; remark: listed apart in the source
T-cell = assay: Inhibitory activity against lectin-stimulated T cell proliferation; type: functional, cell-based
[5] = Inhibitory activity against hemolysis of antibody-sensitized sheep erythrocytes using human serum as complementary source in multiple assay; type: functional; how it was run: as §1
[6] = Inhibitory activity against C5a production by activated human serum complement; type: functional; how it was run: as §3
Homo sapiens [7] = species on record: Homo sapiens; assay: Inhibitory activity against mitogen-stimulated PBL proliferation; type: functional

IC50 [3] [µM]	IC50 [4] [µM]	IC50 [6] [µM]	Compound	IC50 (Homo sapiens [1]) [µM]	IC50 [2]	inhibition (T-cell)	IC50 [5] [µM]	IC50 (Homo sapiens [7]) [µM]	IC50 ([2]; read-out: IC50) [µM]
–	–	–	CC1=CCC(C2(C)Cc3c(O)ccc(C(=O)O)c3O2)CC1 (stereo not given)	< 2800	Less Effective	–	–	–	–
8000	6000	–	COc1ccc(C(=O)O)c2c1CC(C)(C1CC=C(C)CC1)O2 (stereo not given)	< 2800	–	–	–	–	–
–	–	3000	C[C@@H]1CCC2C(C)(C)[C@H](O)[C@H](O)C[C@]2(C)[C@@]12Cc1c(O)cc(C(=O)O)c(C=O)c1O2 (stereo not given in full)	–	–	Inhibit	570	500	300
